Measured values from ChEMBL document CHEMBL4368925, “Design, synthesis, and screening of novel ursolic acid derivatives as potential anti-cancer agents that target the HIF-1α pathway” (Bioorg Med Chem Lett, 2019).
Activity calls are given as the source filed them.

Tests used:
[1] = biological target: Hypoxia-inducible factor 1-alpha (Homo sapiens) (UniProt Q16665); test: Inhibition of HIF1alpha protein level in human Hep3B cells after 12 hrs in hypoxic condition by Western blot analysis; type: cell-based
Outline: (§1)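 HCT116, A549, Hep3B and HeLa cells incubated 12 h under normoxia or hypoxia with or without indicated compound concentrations; nuclear extracts probed for HIF-1α by Western blot, blot reprobed for topoisomerase-I as loading control.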

[2] = biological target: Hypoxia-inducible factor 1-alpha (Homo sapiens) (UniProt Q16665); test: Inhibition of HIF1alpha protein level in human Hep3B cells after 12 hrs in normoxic condition by Western blot analysis; type: cell-based; outline: as §1
[3] = biological target: Hypoxia-inducible factor 1-alpha (Homo sapiens) (UniProt Q16665); test: Inhibition of HIF1alpha protein level in human HCT116 cells after 12 hrs in hypoxic condition by Western blot analysis; type: cell-based; outline: as §1
[4] = biological target: Hypoxia-inducible factor 1-alpha (Homo sapiens) (UniProt Q16665); test: Inhibition of HIF1alpha protein level in human A549 cells after 12 hrs in hypoxic condition by Western blot analysis; type: cell-based; outline: as §1
Hep 3B2 [5] = test: Cytotoxicity against human Hep3B cells assessed as reduction in cell viability up to 30 uM after 24 hrs in normoxic condition by MTT assay; type: cell-based; settings: hep 3b2, 24 h
Outline: (§2)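 Hep3B viability by MTT assay after 24 h compound treatment under normoxia; table values are means, n=3.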

Hep 3B2 [6] = test: Downregulation of HIF1alpha mRNA expression in human Hep3B cells up to 10 uM after 12 hrs in hypoxic condition by RT-PCR analysis; type: functional, cell-based
Outline: (§3)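 Hep3B cells held under normoxia or hypoxia for 12 h with or without indicated compound concentrations; RNA isolated, reverse-transcribed and analysed by RT-PCR for HIF-1α and VEGF, GAPDH as loading control; mean ± SD of three independent experiments.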

[7] = biological target: Hypoxia-inducible factor 1-alpha (Homo sapiens) (UniProt Q16665); test: Inhibition of HIF1alpha in human Hep3B cells at 10 uM preincubated with 26S proteosome inhibitor MG132 followed by compound addition and measured after 12 hrs in hypoxic condition by Western blot analysis; type: cell-based
Outline: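 Proteasome inhibitor MG-132 (10 μM) added to Hep3B cells 30 min before compound (10 μM), then hypoxia for 12 h; nuclear HIF-1α detected by Western blot.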

Hep 3B2 [8] = test: Antiproliferative activity against human Hep3B cells assessed as reduction in EdU incorporation at 10 uM after 12 hrs in hypoxic condition by DAPI staining based inverted fluorescence microscopic method; type: functional, cell-based
Outline: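 Hep3B cells incubated 12 h with or without compound at 10 μM; EdU-labelled replicating cells examined by fluorescence microscopy, DNA counterstained with DAPI; percentage of EdU-positive cells compared with vehicle-treated cells.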

A549 = test: Effect on TOP1 protein level in human A549 cells after 12 hrs in hypoxic condition by Western blot analysis; type: functional, cell-based; outline: as §1
[9] = biological target: Hypoxia-inducible factor 1-alpha (Homo sapiens) (UniProt Q16665); test: Inhibition of HIF1alpha protein level in human Hep3B cells at 10 uM after 12 hrs in hypoxic condition by DAPI-staining based confocal laser scanning microscopic analysis; type: cell-based
Outline: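 Hep3B cells given 10 μM compound for 12 h under hypoxia, fixed, stained with anti-HIF-1α (1:100) and Alexa Fluor 488 goat anti-mouse IgG, nuclei counterstained with DAPI; imaged by fluorescence microscopy with 40× objective.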

[10] = biological target: Hypoxia-inducible factor 1-alpha (Homo sapiens) (UniProt Q16665); test: Inhibition of HIF1alpha protein level in human A549 cells after 12 hrs in normoxic condition by Western blot analysis; type: cell-based; outline: as §1
Hep 3B2 [11] = test: Anticlonogenic activity against human Hep3B cells after 10 days by crystal violet staining based assay; type: functional, cell-based
Outline: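 Hep3B cells exposed to compound at 0, 1, 3 and 10 μM for 12 h, then medium replaced with fresh medium and cells grown 10 d; colony formation imaged.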

Hep 3B2 [12] = test: Downregulation of HIF1alpha mRNA expression in human Hep3B cells up to 10 uM after 12 hrs in normoxic condition by RT-PCR analysis; type: functional, cell-based; outline: as §3
HCT-116 = test: Effect on TOP1 protein level in human HCT116 cells after 12 hrs in hypoxic condition by Western blot analysis; type: functional, cell-based; outline: as §1
[13] = biological target: Hypoxia-inducible factor 1-alpha (Homo sapiens) (UniProt Q16665); test: Inhibition of HIF1alpha protein level in human HeLa cells after 12 hrs in normoxic condition by Western blot analysis; type: cell-based; outline: as §1
HeLa = test: Effect on TOP1 protein level in human HeLa cells after 12 hrs in hypoxic condition by Western blot analysis; type: functional, cell-based; outline: as §1
[14] = biological target: Hypoxia-inducible factor 1-alpha (Homo sapiens) (UniProt Q16665); test: Inhibition of HIFalpha in human Hep3B cells assessed as downregulation of VEGF mRNA expression up to 10 uM after 12 hrs in hypoxic condition by RT-PCR analysis; type: cell-based; outline: as §3
[15] = biological target: Hypoxia-inducible factor 1-alpha (Homo sapiens) (UniProt Q16665); test: Inhibition of HIF1alpha protein level in human HCT116 cells after 12 hrs in normoxic condition by Western blot analysis; type: cell-based; outline: as §1
[16] = biological target: Hypoxia-inducible factor 1-alpha (Homo sapiens) (UniProt Q16665); test: Inhibition of HIF1alpha protein level in human HeLa cells after 12 hrs in hypoxic condition by Western blot analysis; type: cell-based; outline: as §1
[17] = biological target: T1, 26S proteasome (Homo sapiens) (UniProt Q99460+P49721+P20618+P28074+P28062+P28065+P28072+O00487+P25786+P25787+P25788+P25789+P28066+P60900+O14818+Q8TAA3+P40306+A5LHX3+P49720+P28070+Q99436+Q16186+P35998+P62191+P43686+P62333+P17980+P62195+Q13200+O43242+O00232+O00231+Q15008+P51665+Q9UNM6+P55036+P48556+P60896); test: Inhibition of 26S proteosome in human Hep3B cells grown under in hypoxic condition for 4 hrs assessed as downregulation of HIF1alpha level at 10 uM added together with cycloheximide and measured after up 45 mins post dose by Western blot analysis; type: cell-based
Outline: (§4)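 Hep3B cells kept under normoxia or hypoxia for 4 h, then cycloheximide (10 μM) and compound (10 μM) added to the medium; HIF-1α level detected by Western blot at 0, 15, 30 or 45 min after cycloheximide.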

Hep 3B2 [18] = test: Cytotoxicity against human Hep3B cells assessed as reduction in cell viability after 24 hrs in normoxic condition by MTT assay; type: cell-based; outline: as §2
Hep 3B2 [19] = test: Effect on TOP1 protein level in human Hep3B cells after 12 hrs in hypoxic condition by Western blot analysis; type: functional, cell-based; outline: as §1
[20] = biological target: T1, 26S proteasome (Homo sapiens); test: Inhibition of 26S proteosome in human Hep3B cells grown under in normoxic condition for 4 hrs assessed as downregulation of HIF1alpha level at 10 uM added together with cycloheximide and measured after up 45 mins post dose by Western blot analysis; type: cell-based; outline: as §4
[21] = biological target: Hypoxia-inducible factor 1-alpha (Homo sapiens) (UniProt Q16665); test: Inhibition of HIF1alpha transcriptional activity in human Hep3B cells after 24 hrs in hypoxic condition by HRE-dual luciferase reporter gene assay; type: cell-based
Outline: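 Hep3B cells transiently co-transfected with pGL3-HRE-luciferase and pRL-CMV, after 24 h incubated under hypoxia with or without compound; luciferase activity measured after 24 h, ursolic acid as positive control; mean ± SD of three independent experiments.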

Hypoxia-inducible factor 1-alpha (Homo sapiens), sequence (Q16665 whole entry, looked up): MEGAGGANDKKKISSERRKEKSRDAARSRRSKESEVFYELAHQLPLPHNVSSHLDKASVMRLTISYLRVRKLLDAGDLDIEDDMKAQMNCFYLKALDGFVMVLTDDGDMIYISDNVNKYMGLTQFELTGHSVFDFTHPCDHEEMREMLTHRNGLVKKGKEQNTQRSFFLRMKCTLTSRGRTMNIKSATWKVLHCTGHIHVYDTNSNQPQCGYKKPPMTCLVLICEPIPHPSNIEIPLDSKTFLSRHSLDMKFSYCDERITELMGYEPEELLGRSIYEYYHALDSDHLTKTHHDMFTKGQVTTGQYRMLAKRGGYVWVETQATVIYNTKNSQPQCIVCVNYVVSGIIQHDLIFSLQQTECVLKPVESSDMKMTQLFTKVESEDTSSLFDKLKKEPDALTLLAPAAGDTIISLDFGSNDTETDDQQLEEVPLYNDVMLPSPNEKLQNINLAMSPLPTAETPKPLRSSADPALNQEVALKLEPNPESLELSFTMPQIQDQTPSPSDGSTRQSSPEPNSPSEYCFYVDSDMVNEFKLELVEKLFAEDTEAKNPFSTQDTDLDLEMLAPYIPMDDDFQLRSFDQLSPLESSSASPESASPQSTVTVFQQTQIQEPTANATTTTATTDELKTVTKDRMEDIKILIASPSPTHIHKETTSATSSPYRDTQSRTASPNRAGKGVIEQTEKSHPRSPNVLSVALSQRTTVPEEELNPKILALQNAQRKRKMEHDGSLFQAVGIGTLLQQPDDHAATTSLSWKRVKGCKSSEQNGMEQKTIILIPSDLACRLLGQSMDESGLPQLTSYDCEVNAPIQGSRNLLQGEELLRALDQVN

C[C@H]1[C@H](C)CC[C@]2(C(=O)O)CC[C@]3(C)C(=CC[C@@H]4[C@@]5(C)CC(=C\c6ccc(Cl)cc6)/C(=N\NC(=N)N)C(C)(C)[C@@H]5CC[C@]43C)[C@H]12
> 100 µM: IC50 (Hep 3B2 [18])
active: inhibition [1] Dose-dependent effect | inhibition [3] Dose-dependent effect | inhibition [4] Dose-dependent effect | inhibition [7] | Activity (Hep 3B2 [8]) | inhibition [9] | Activity (Hep 3B2 [11]) Dose-dependent effect | inhibition [14] | inhibition [16] Dose-dependent effect | inhibition [21] Dose-dependent effect
inactive: inhibition [2] | Activity (Hep 3B2 [6]) | Activity (A549) | inhibition [10] | Activity (Hep 3B2 [12]) | Activity (HCT-116) | inhibition [13] | Activity (HeLa) | inhibition [15] | inhibition [17] | Activity (Hep 3B2 [19]) | inhibition [20]
Non-Toxic: Activity (Hep 3B2 [5])
